According to ChEMBL document CHEMBL3259578, “Novel derivatives of 1-cyclohexyl-4-[3-(5-methoxy-1,2,3,4-tetrahydronaphthalen-1-yl)propyl]piperazine (PB28) with improved fluorescent and σ receptors binding properties” (J Med Chem, 2014):
Active and inactive are the calls of the source. The calls are words filed in the database; no cut-off is given here.

Columns and labels:
[1] = biological target: Sigma non-opioid intracellular receptor 1 (Cavia porcellus, UniProt Q60492); assay: Displacement of (+)-[3H]pentazocine from Dunkin guinea pig brain sigma 1 receptor
[2] = Displacement of [3H]DTG from Wistar Hannover rat liver sigma 2 receptor
[3] = Displacement of 2-(6-{1-[3-(4-Cyclohexylpiperazin-1-yl)propyl]-1,2,3,4-tetrahydronaphthalen-5-yloxy}hexyl)-5-dimethylamino-1H-isoindole-1,3(2H)-dione from sigma 2 receptor in human MCF7 cells after 45 mins by FACS analysis; assay type: cell-based
Method in brief: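 Intact, nonpermeabilized MCF7 cells incubated with competitor at 0.1 nmol/L–10 μmol/L followed by 100 nmol/L fluorescent σ2 tracer for 45 min at 37 °C. Washed twice with PBS, detached with dissociation solution, resuspended in PBS. Flow cytometry at 530 nm band-pass, 10 000 events; IC50 taken from displacement curve.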

[4] = Displacement of [3H]DTG from sigma 2 receptor in human MCF7 cells after 45 mins by FACS analysis; assay type: cell-based
MCF7 [5] = assay: Cellular uptake in human MCF7 cells at 50 to 100 nM after 20 to 40 mins by spinning disk confocal microscopy; assay type: ADME, cell-based; conditions: mcf7, 0.1 µM
Method in brief: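 Live and fixed MCF7 cells imaged by spinning-disk confocal microscopy from 50 nM ligand onward; intracellular fluorescence intensity followed over time after treatment. Excitation 405 nm […], 488 nm (green) or 561 nm (red channel), according to fluorophore.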

[6] = Drug uptake in cytoplasm of human MCF7 cells at 100 to 500 nM after 45 mins by spinning disk confocal microscopy; assay type: ADME, cell-based; conditions: mcf7, 0.75 h, 0.5 µM
Method in brief: (§1)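 MCF7 cells seeded in chamber slides 24 h ahead, treated 45 min with 100 or 500 nM ligand, fixed in 2% PFA for 30 min at 37 °C, washed with PBS. Spinning-disk confocal imaging, background-corrected; subcellular localization assessed, nuclear signal from pixel intensity profiles. Excitation 405, 488 or 561 nm depending on fluorophore.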

[7] = Drug uptake in perinuclear region of human MCF7 cells at 100 nM after 45 mins by spinning disk confocal microscopy; assay type: ADME, cell-based; conditions: mcf7, 0.75 h, 0.1 µM; method in brief: as §1
[8] = Drug uptake in vesicle of human MCF7 cells at 100 to 500 nM after 45 mins by spinning disk confocal microscopy; assay type: ADME, cell-based; conditions: mcf7, 0.75 h, 0.5 µM; method in brief: as §1
[9] = Drug uptake in nucleus of human MCF7 cells at 500 nM after 45 mins by spinning disk confocal microscopy; assay type: ADME, cell-based; conditions: mcf7, 0.75 h, 0.5 µM; method in brief: as §1
MCF7 [10] = assay: Cellular uptake in human MCF7 cells at 25 to 100 nmol/L after 45 mins […]; assay type: ADME, cell-based; conditions: mcf7, 0.75 h
MCF7 [11] = assay: Binding affinity to sigma 2 receptor overexpressed in human MCF7 cells assessed as compound internalization by measuring cellular accumulation at 25 nmol/L after 45 mins by flow cytometry in presence of PB28; assay type: cell-based
MCF7 [12] = assay: Binding affinity to sigma 2 receptor overexpressed in human MCF7 cells assessed as compound internalization by measuring cellular accumulation at 25 nmol/L after 45 mins by flow cytometry in presence of cis-1-cyclohexyl-4-[4-(2,6-difluorophenyl)cyclohexyl]piperazine; assay type: cell-based
MCF7 [13] = assay: Binding affinity to sigma 2 receptor in human MCF7 cells at 100 nmol/L after 45 mins by FACS analysis in presence of DTG and (+)-pentazocine; assay type: cell-based

Sigma non-opioid intracellular receptor 1, sequence (Q60492 whole entry): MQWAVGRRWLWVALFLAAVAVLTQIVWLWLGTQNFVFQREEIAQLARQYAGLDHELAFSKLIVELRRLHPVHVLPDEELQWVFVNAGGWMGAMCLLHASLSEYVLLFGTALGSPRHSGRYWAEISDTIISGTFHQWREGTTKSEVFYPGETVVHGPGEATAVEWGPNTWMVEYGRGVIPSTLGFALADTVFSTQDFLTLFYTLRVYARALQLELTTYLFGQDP

Structure (SMILES)	Ki [1] [nM]	Ki [2] [nM]	IC50 [3] [nM]	IC50 [4] [nM]	Drug uptake (MCF7 [5])	Drug uptake [6]	Drug uptake [7]	Drug uptake [8]	Drug uptake [9]	Drug uptake (MCF7 [10])	Activity (MCF7 [11])	Activity (MCF7 [12])	Activity (MCF7 [13])
O=[N+]([O-])c1ccc(NCCCCCCCCCCOc2cccc3c2CCCC3CCCN2CCN(C3CCCCC3)CC2)c2nonc12 (stereo not given)	258	31.2	–	–	–	–	–	–	–	–	–	–	–
Nc1ccc2c3c(cccc13)C(=O)N(CCCCCCOc1cccc3c1CCCC3CCCN1CCN(C3CCCCC3)CC1)C2=O (stereo not given)	156	6.57	–	–	Active	Active	Active	Active	Active	Active	inactive	inactive	–
CCN(CC)c1ccc2cc(/C=C/C3=[N+](CCCCCC(=O)NCCCCCCOc4cccc5c4CCCC5CCCN4CCN(C5CCCCC5)CC4)c4ccccc4C3(C)C)c(=O)oc2c1.[Br-] (stereo not given)	235	161	–	–	Active	Active	Active	Active	Active	–	–	–	–

Continued, in another order:

Ki [1] [nM]	Ki [2] [nM]	IC50 [3] [nM]	IC50 [4] [nM]	Drug uptake (MCF7 [5])	Drug uptake [6]	Drug uptake [7]	Drug uptake [8]	Drug uptake [9]	Drug uptake (MCF7 [10])	Structure (SMILES)	Activity (MCF7 [11])	Activity (MCF7 [12])	Activity (MCF7 [13])
–	–	4.27	1.2	–	–	–	–	–	–	COc1cccc2c1CCCC2CCCN1CCN(C2CCCCC2)CC1 (stereo not given)	–	–	–
–	–	–	–	Active	Active	Active	Active	Active	Active	O=[N+]([O-])c1ccc(NCCCCCCOc2cccc3c2CCCC3CCCN2CCN(C3CCCCC3)CC2)c2nonc12 (stereo not given)	inactive	inactive	–
5.37	6.9	–	–	Active	Active	Active	Active	Active	Active	CN(C)c1ccc2c(c1)C(=O)N(CCCCCCOc1cccc3c1CCCC3CCCN1CCN(C3CCCCC3)CC1)C2=O (stereo not given)	inactive	inactive	inactive
